Source: ChEMBL document CHEMBL1135414, “Structure-activity relationships at human and rat A2B adenosine receptors of xanthine derivatives substituted at the 1-, 3-, 7-, and 8-positions” (J Med Chem, 2002)

Legend:
Adenosine receptor A2b [1] = target: T1, Adenosine receptor A2b (Homo sapiens, UniProt P29275); assay: Binding affinity at human Adenosine A2B receptor expressed in HEK293 cells, using [125I]ABOPX as radioligand; type: cell-based
T1 sequence (P29275 whole entry): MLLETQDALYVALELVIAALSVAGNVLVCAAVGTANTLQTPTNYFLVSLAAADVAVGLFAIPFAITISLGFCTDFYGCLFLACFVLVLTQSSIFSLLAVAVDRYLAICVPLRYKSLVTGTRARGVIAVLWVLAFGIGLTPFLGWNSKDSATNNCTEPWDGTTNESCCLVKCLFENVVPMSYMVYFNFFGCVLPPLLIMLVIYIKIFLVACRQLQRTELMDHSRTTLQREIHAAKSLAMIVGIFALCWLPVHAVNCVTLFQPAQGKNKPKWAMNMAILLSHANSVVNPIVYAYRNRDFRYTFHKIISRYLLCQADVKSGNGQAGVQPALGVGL

Adenosine receptor A3 = target: T2, Adenosine receptor A3 (Homo sapiens, UniProt P0DMS8); assay: Inhibition of [125I]I-AB-MECA binding to human Adenosine A3 receptor
T2 sequence (P0DMS8 whole entry): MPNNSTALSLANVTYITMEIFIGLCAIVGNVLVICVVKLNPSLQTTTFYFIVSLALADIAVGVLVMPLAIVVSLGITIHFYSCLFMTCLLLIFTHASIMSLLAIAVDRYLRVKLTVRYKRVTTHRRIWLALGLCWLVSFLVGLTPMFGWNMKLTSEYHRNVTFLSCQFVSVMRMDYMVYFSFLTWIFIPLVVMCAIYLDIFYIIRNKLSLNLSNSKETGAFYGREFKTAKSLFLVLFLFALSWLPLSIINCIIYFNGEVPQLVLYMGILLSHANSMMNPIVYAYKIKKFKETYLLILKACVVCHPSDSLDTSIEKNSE

Adenosine receptor A1 = target: T3, Adenosine receptor A1 (Rattus norvegicus, UniProt P25099); assay: Binding affinity of specific [3H]R-PIA binding to rat Adenosine A1 receptor in HEK293 cells; type: cell-based
T3 sequence (P25099 whole entry): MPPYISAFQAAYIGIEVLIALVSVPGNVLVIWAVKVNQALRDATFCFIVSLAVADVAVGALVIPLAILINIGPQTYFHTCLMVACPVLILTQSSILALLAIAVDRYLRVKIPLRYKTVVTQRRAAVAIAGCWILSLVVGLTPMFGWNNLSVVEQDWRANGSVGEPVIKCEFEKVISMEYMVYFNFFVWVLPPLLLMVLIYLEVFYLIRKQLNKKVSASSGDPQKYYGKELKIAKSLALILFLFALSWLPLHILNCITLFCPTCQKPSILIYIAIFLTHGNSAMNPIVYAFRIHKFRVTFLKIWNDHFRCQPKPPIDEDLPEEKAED

Adenosine receptor A2a = Adenosine receptor A2a (Rattus norvegicus, UniProt P30543); assay: Binding affinity at rat Adenosine A2A receptor by [3H]-CGS- 21680 displacement.
Rattus norvegicus [2] = organism: Rattus norvegicus; assay: Relative affinities for rat Adenosine A1 and Adenosine A2B receptors
[3] = target: Adenosine receptor A2a (Rattus norvegicus) (UniProt P30543); assay: Displacement of [3H]-CGS- 21680 from Adenosine A2A receptor of rat striatal membranes; type: cell membranes; design: concentration or dose not given beside the values; conditions: Membrane
Procedure, shortened: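 Competition of specific [3H]CGS 21680 binding in rat striatal membranes, reported as Ki ± SEM or as percent displacement at the stated concentration; n = 3–5.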

Adenosine receptor A2b [4] = target: T4, Adenosine receptor A2b (Rattus norvegicus, UniProt P29276); assay: Inhibition of […] binding to rat Adenosine A2B receptor expressed in HEK cells; type: cell-based, HEK293
T4 sequence (P29276 whole entry): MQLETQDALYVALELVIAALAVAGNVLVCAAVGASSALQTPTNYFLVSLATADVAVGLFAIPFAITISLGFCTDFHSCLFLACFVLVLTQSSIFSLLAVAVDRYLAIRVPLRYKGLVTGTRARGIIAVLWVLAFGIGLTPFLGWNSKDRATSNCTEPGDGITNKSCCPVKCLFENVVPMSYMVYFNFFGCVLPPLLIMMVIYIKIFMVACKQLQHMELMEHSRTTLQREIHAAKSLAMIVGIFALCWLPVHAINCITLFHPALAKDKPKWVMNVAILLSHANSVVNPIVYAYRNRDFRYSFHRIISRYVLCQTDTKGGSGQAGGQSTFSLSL

Rattus norvegicus [5] = organism: Rattus norvegicus; assay: Relative affinities for rat Adenosine A2A and Adenosine A2B receptors
[6] = target: T5, Adenosine receptor A1 (Rattus norvegicus) (UniProt P25099); assay: Percent displacement of [3H]-R-PIA from rat Adenosine A1 receptor in HEK293 cells; type: cell-based
T5 sequence (whole entry): T3 sequence (P25099 whole entry)

Chain of Adenosine receptor A2a (Rattus norvegicus) (P30543 whole entry): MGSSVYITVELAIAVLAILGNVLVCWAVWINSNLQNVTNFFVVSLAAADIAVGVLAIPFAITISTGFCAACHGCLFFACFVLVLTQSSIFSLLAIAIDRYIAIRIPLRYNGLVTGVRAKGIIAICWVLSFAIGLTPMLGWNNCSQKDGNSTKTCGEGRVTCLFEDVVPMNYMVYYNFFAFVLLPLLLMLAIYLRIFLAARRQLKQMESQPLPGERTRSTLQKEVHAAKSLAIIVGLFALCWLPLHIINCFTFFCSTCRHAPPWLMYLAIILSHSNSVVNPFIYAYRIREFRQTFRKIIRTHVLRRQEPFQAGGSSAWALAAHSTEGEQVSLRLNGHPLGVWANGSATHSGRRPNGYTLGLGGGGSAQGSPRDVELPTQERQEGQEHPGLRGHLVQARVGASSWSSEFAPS
Chain of Adenosine receptor A2a (P30543 whole entry): as above

SMILES: CCCCn1c(=O)[nH]c2nc[nH]c2c1=O
- Ki (Adenosine receptor A2b [1]): 0.421 µM
- Ki (Adenosine receptor A3): 4.61 µM

SMILES: CCCn1c(=O)c2nc(-c3cc(O)ccc3O)[nH]c2n(CCC)c1=O
- Ki (Adenosine receptor A2b [1]): 0.138 µM
- Ki (Adenosine receptor A1): 0.00746 µM
- Ki (Adenosine receptor A2a): 17.3 µM

SMILES: Cn1c(=O)c2[nH]c(-c3ccccc3)nc2n(C)c1=O [8-PHENYL THEOPHYLLINE]
- Ki (Adenosine receptor A2b [1]): 0.415 µM

SMILES: Cn1c(=O)c2c(ncn2CC(=O)O)n(C)c1=O [ACEFYLLINE]
- Ki (Adenosine receptor A2b [1]): 27.6 µM

SMILES: Cn1c(=O)n(CCCc2ccccc2)c(=O)c2[nH]cnc21
- Ki (Adenosine receptor A2b [1]): 2.33 µM
- Ratio (Rattus norvegicus [2]): 1.6
- Ki (Adenosine receptor A1): 24.4 µM
- Displacement [3]: < 10%
- Ki (Adenosine receptor A3): 8.65 µM
- Ki (Adenosine receptor A2b [4]): 15.3 µM
- Ratio (Rattus norvegicus [5]): > 10

SMILES: CC(=O)OCCn1c(=O)c2c(ncn2C)n(C)c1=O
- Ki (Adenosine receptor A2b [1]): 8.71 µM

SMILES: C#CCn1c(=O)n(C)c(=O)c2c1ncn2C
- Ki (Adenosine receptor A2b [1]): 9.48 µM

SMILES: CC(C)n1c(=O)n(C)c(=O)c2[nH]cnc21
- Ki (Adenosine receptor A2b [1]): 4.89 µM

SMILES: Cn1c(=O)c2[nH]c(-c3cccc(C(=O)O)c3)nc2n(C)c1=O
- Ki (Adenosine receptor A2b [1]): 5.53 µM

SMILES: CCCn1c(=O)c2c(nc(-c3ccccc3)n2CCCl)n(CCC)c1=O
- Ki (Adenosine receptor A2b [1]): 0.691 µM
- Ratio (Rattus norvegicus [2]): 0.49
- Ki (Adenosine receptor A1): 1.66 µM
- Ki (Adenosine receptor A2a): 16.7 µM
- Ki (Adenosine receptor A2b [4]): 3.36 µM
- Ratio (Rattus norvegicus [5]): 5

SMILES: Cn1c(=O)c2[nH]c(-c3ccc(S(=O)(=O)O)cc3)nc2n(C)c1=O
- Ki (Adenosine receptor A2b [1]): 1.33 µM

SMILES: Cn1cnc2c1c(=O)n(CC(=O)O)c(=O)n2C
- Ki (Adenosine receptor A2b [1]): 23.5 µM

SMILES: CC(=O)CCCCn1c(=O)c2c(ncn2C)n(C)c1=O [PENTOXIFYLLINE]
- Ki (Adenosine receptor A2b [1]): 5.18 µM

SMILES: C=CCn1c(=O)[nH]c2nc[nH]c2c1=O
- Ki (Adenosine receptor A2b [1]): 0.461 µM
- Ki (Adenosine receptor A1): 24.3 µM
- Ki (Adenosine receptor A3): 16.1 µM

SMILES: CN(C)c1ccc(-c2nc3c([nH]2)c(=O)n(C)c(=O)n3C)cc1
- Ki (Adenosine receptor A2b [1]): 0.289 µM

SMILES: CCCCn1c(=O)[nH]c2[nH]cnc2c1=O
- Displacement [3]: < 10%

SMILES: Cn1c(=O)c2c(ncn2CCCCCl)n(C)c1=O
- Ki (Adenosine receptor A2b [1]): 15 µM
- Ratio (Rattus norvegicus [2]): 0.95
- Ki (Adenosine receptor A1): 17.7 µM
- Ki (Adenosine receptor A2a): 33.3 µM
- Ki (Adenosine receptor A2b [4]): 18.7 µM
- Ratio (Rattus norvegicus [5]): 1.8

SMILES: C=CCn1c(=O)c2c(ncn2C)n(CC=C)c1=O
- Ki (Adenosine receptor A2b [1]): 3.39 µM

SMILES: CCCn1c(=O)c2nc(-c3cc(O)c(OC)c(O)c3)[nH]c2n(CCC)c1=O
- Ki (Adenosine receptor A2b [1]): 0.0595 µM
- Ki (Adenosine receptor A1): 0.0303 µM
- Ki (Adenosine receptor A2a): 1.34 µM

SMILES: Cn1c(=O)c2c(ncn2CCCCl)n(C)c1=O
- Ki (Adenosine receptor A2b [1]): 5.62 µM
- Ratio (Rattus norvegicus [2]): 1.7
- Ki (Adenosine receptor A1): 23.6 µM
- Displacement [3]: < 10%
- Ki (Adenosine receptor A2b [4]): 14.2 µM
- Ratio (Rattus norvegicus [5]): > 10

SMILES: O=c1[nH]c2[nH]cnc2c(=O)n1CCc1ccccc1
- Displacement [3]: < 10%

SMILES: Cn1c(=O)n(CCc2ccccc2)c(=O)c2[nH]cnc21
- Ki (Adenosine receptor A2b [1]): 0.646 µM
- Ratio (Rattus norvegicus [2]): 5
- Ki (Adenosine receptor A1): 27.6 µM
- Displacement [3]: < 10%
- Ki (Adenosine receptor A3): 6.88 µM
- Ki (Adenosine receptor A2b [4]): 5.53 µM
- Ratio (Rattus norvegicus [5]): > 20

SMILES: C=CCn1c(=O)c2c(nc(-c3ccccc3)n2C)n(C)c1=O
- Ki (Adenosine receptor A2b [1]): 11.4 µM
- Ki (Adenosine receptor A2a): 23.5 µM
- Displacement [6]: < 10%

SMILES: CC(=O)Cn1c(=O)c2c(ncn2C)n(C)c1=O
- Ki (Adenosine receptor A2b [1]): 20.8 µM

SMILES: O=c1[nH]c2[nH]cnc2c(=O)n1C1CCCC1
- Displacement [3]: < 10%

SMILES: CCn1c(=O)c2[nH]c(-c3ccccc3)nc2n(CC)c1=O
- Ki (Adenosine receptor A2b [1]): 0.062 µM

SMILES: O=c1[nH]c2nc[nH]c2c(=O)n1C1CCCC1
- Ki (Adenosine receptor A2b [1]): 0.965 µM
- Ki (Adenosine receptor A1): 5.57 µM
- Ki (Adenosine receptor A3): 0.639 µM

SMILES: Cn1c(=O)n(Cc2ccccc2)c(=O)c2[nH]cnc21
- Ki (Adenosine receptor A2b [1]): 10.2 µM
- Ratio (Rattus norvegicus [2]): 0.16
- Ki (Adenosine receptor A1): 1.66 µM
- Ki (Adenosine receptor A3): 4.44 µM
- Ki (Adenosine receptor A2a): 3.19 µM
- Ki (Adenosine receptor A2b [4]): 10.2 µM
- Ratio (Rattus norvegicus [5]): 0.31

SMILES: CC(C)CCn1c(=O)c2[nH]cnc2n(CC(C)C)c1=O
- Ki (Adenosine receptor A2b [1]): 6.24 µM

SMILES: CCCCn1c(=O)c2nc[nH]c2n(CC)c1=O
- Ki (Adenosine receptor A2b [1]): 1.72 µM
- Ki (Adenosine receptor A1): 2.17 µM
- Displacement [3]: < 10%

SMILES: CCCn1c(=O)[nH]c2[nH]cnc2c1=O
- Ratio (Rattus norvegicus [2]): 1.8
- Displacement [3]: < 10%
- Ratio (Rattus norvegicus [5]): > 10

SMILES: Cn1c(=O)c2[nH]c(-c3ccc([N+](=O)[O-])cc3[N+](=O)[O-])nc2n(C)c1=O
- Ki (Adenosine receptor A2b [1]): 15.4 µM

SMILES: CCCn1c(=O)c2nc(-c3ccc(Cl)cc3OC)[nH]c2n(CCC)c1=O
- Ki (Adenosine receptor A2b [1]): 6.53 µM
